According to ChEMBL document CHEMBL1147419, “Inhibition of estrone sulfatase (ES) by alkyl and cycloalkyl ester derivatives of 4-[(aminosulfonyl)oxy] benzoic acid” (Bioorg Med Chem Lett, 2004):

Legend:
[1] = Partition coefficient (logP); type: physicochemical; settings: octanol/water
[2] = pKa value was determined; type: physicochemical
In short: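 The starting phenols' pKa was measured spectroscopically from the change in phenolic UV absorption under acidic (pH 2), pH 9 and basic (pH 11) conditions.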

[3] = molecular target: T1, Steryl-sulfatase (Homo sapiens, UniProt P08842); experiment: Inhibition of estrone sulfatase
T1 sequence (P08842 whole entry): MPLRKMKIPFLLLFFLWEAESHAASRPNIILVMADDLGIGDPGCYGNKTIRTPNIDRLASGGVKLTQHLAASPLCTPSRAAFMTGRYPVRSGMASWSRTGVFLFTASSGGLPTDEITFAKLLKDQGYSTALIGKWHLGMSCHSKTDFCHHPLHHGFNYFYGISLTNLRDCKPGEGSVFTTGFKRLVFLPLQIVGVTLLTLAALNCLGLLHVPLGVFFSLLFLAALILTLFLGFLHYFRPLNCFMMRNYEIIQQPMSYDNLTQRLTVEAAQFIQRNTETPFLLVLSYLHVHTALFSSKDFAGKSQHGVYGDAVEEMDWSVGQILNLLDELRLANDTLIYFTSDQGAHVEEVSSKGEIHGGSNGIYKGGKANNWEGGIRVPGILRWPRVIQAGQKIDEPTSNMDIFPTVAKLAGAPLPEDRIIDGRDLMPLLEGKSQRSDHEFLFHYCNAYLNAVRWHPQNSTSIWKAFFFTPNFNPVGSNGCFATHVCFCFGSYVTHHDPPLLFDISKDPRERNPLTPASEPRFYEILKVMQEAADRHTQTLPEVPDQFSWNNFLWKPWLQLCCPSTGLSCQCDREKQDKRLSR

[4] = molecular target: T2, Steryl-sulfatase (Homo sapiens) (UniProt P08842); experiment: Inhibitory activity against estrone sulfatase at 20 uM (initial screening)
T2 sequence (whole entry): T1 sequence (P08842 whole entry)
In short: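 Placental microsomes, diluted to 115 µg/mL in 0.05 M Tris-HCl pH 7.2 and pre-warmed 5 min at 37 °C, incubated 20 min at 37 °C with ³H-estrone sulfate (20 µM/tube, 300,000 dpm). Inhibitors were added in ethanol, then dried under nitrogen. Toluene quench, then toluene-phase radioactivity counted by scintillation. Triplicates, uninhibited controls, boiled-microsome blanks.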

[5] = molecular target: T2, Steryl-sulfatase (Homo sapiens); settings: 0.25 uM

Compound	logP [1]	pKa [2]	IC50 [3] [nM]	inhibition [4] [%]	inhibition [5] [%]
CCCCCOC(=O)c1ccc(OS(N)(=O)=O)cc1	3.1	–	–	–	–
CCCCCCCCOC(=O)c1ccc(OS(N)(=O)=O)cc1	4.29	8.09	–	–	–
CCCCCCCOC(=O)c1ccc(OS(N)(=O)=O)cc1	3.89	–	–	–	–
CCCCCCOC(=O)c1ccc(OS(N)(=O)=O)cc1	3.49	–	–	–	–
CCOC(=O)c1ccc(OS(N)(=O)=O)cc1	1.84	–	–	–	–
CCCOC(=O)c1ccc(OS(N)(=O)=O)cc1	2.3	–	–	–	–
Cc1cc(=O)oc2cc(OS(N)(=O)=O)ccc12	1.6	8	13800	–	–
NS(=O)(=O)Oc1ccc(C(=O)OC2CCCCCC2)cc1	3.47	8.88	500	87	–
NS(=O)(=O)Oc1ccc(C(=O)OC2CCCC2)cc1	2.68	8.73	9300	62	–
CCCCCCCCCCOC(=O)c1ccc(OS(N)(=O)=O)cc1	5.08	8.09	–	–	–
C[C@]12CC[C@@H]3c4ccc(OS(N)(=O)=O)cc4CCC3[C@@H]1CCC2=O (single isomer, unassigned) [EMATE]	3.8	8.37	–	–	–
CCCCCCCCCOC(=O)c1ccc(OS(N)(=O)=O)cc1	4.68	8.39	–	–	–
NS(=O)(=O)Oc1ccc(C(=O)OC2CCCCC2)cc1	3.08	8.81	1700	84	–
NS(=O)(=O)Oc1ccc(C(=O)OC2CCCCCCC2)cc1	3.87	8.09	170	82	–
COC(=O)c1ccc(OS(N)(=O)=O)cc1	1.49	–	–	–	–
CCCCOC(=O)c1ccc(OS(N)(=O)=O)cc1	2.7	–	–	–	–
NS(=O)(=O)Oc1ccc2c3c(c(=O)oc2c1)CCCCC3 [IROSUSTAT]	2.65	8.27	–	–	56
